Laboratory results from ChEMBL document CHEMBL1130165 (J Med Chem, 1997).
≈ marks a conversion by molar mass, not a printed value.

Assays:
[1] = test system: B16; test: Ratio of ED50 of compound to that of ED50 of paclitaxel; ED50 expressed as concentration which produces 50% inhibition of proliferation of B16 melanoma cells after 40h incubation; assay type: functional, Mus musculus
Procedure, shortened: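 B16 melanoma cells were incubated with compound for 40 h. Each value is expressed as a ratio to the paclitaxel ED50.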

[2] = Aqueous solubility was determined; assay type: physicochemical; conditions: aqueous medium (not further specified)
[3] = Ratio of solubility to that of paclitaxel solubility; assay type: ADME
[4] = Ratio of solubility to that of paclitaxel solubility; range 17-20; assay type: ADME
[5] = Aqueous solubility was determined; range 5-6; assay type: physicochemical; conditions: aqueous medium (not further specified)
[6] = target: Tubulin beta-1 chain (Homo sapiens) (UniProt Q9H4B7); test: Ratio of ED50 of compound to that of ED50 of paclitaxel; ED50 expressed as concentration which causes polymerization of 50% of the tubulin in microtubule assembly assay (in vitro); assay type: functional
Tubulin beta-1 chain (Homo sapiens), sequence (Q9H4B7 whole entry): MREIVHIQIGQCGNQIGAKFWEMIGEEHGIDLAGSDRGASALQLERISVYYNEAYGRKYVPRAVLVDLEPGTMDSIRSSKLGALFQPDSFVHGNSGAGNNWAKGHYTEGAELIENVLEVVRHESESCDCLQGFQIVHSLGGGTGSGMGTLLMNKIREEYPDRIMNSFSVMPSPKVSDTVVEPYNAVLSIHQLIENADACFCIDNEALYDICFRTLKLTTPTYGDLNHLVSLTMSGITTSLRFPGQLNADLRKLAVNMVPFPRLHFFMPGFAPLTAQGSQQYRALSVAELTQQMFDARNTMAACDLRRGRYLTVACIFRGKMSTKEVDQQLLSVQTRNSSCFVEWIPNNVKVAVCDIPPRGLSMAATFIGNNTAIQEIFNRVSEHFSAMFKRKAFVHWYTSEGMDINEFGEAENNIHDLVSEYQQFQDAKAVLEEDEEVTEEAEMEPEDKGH
Procedure, shortened: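 In vitro microtubule assembly assay. […] Each compound's ED50 is expressed as a ratio to the paclitaxel ED50.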

[7] = Ratio of solubility to that of paclitaxel solubility; range 23-28; assay type: ADME
[8] = Aqueous solubility was determined; range 6.8-8.4; assay type: physicochemical; conditions: aqueous medium (not further specified)

CC(=O)O[C@@]12COC1C[C@H](O)[C@@]1(C)C(=O)[C@H](O)C3=C(C)[C@@H](OC(=O)[C@H](O)[C@@H](NC(=O)OC(C)(C)C)C(C)(C)C)C[C@@](O)([C@@H](OC(=O)c4ccccc4)[C@@H]12)C3(C)C (some centres undefined)
ED50 ratio [1]: 0.4
solubility [2]: 33 µg/mL (≈ 41.9 µM)
Ratio [3]: 110

CC(=O)O[C@@]12COC1C[C@H](O)[C@@]1(C)C(=O)[C@H](O)C3=C(C)[C@@H](OC(=O)[C@H](O)[C@@H](NC(=O)OC(C)C)C(C)(C)C)C[C@@](O)([C@@H](OC(=O)c4ccccc4)[C@@H]12)C3(C)C (some centres undefined)
ED50 ratio [1]: 1.2
solubility [2]: 0.5 µg/mL (≈ 0.646 µM)
Ratio [3]: 1.7

CC(=O)O[C@@]12COC1C[C@H](O)[C@@]1(C)C(=O)[C@H](O)C3=C(C)[C@@H](OC(=O)[C@H](O)[C@@H](NC(=O)/C=C/c4cccs4)C(C)(C)C)C[C@@](O)([C@@H](OC(=O)c4ccccc4)[C@@H]12)C3(C)C (some centres undefined)
solubility [2]: 1 µg/mL (≈ 1.21 µM)

CC(=O)O[C@@]12CO[C@@H]1C[C@H](O)[C@@]1(C)C(=O)[C@H](O)C3=C(C)[C@@H](OC(=O)[C@H](O)[C@@H](NC(=O)OC(C)(C)C)c4ccccc4)C[C@@](O)([C@@H](OC(=O)c4ccccc4)[C@H]21)C3(C)C.O.O.O [DOCETAXEL]
ED50 ratio [1]: 0.41
Ratio [4]: 20
solubility [5]: 6 µg/mL
ED50 ratio [6]: 0.45

CC(=O)O[C@@]12COC1C[C@H](O)[C@@]1(C)C(=O)[C@H](O)C3=C(C)[C@@H](OC(=O)[C@H](O)[C@@H](NC(=O)Cc4cccs4)C(C)(C)C)C[C@@](O)([C@@H](OC(=O)c4ccccc4)[C@@H]12)C3(C)C (some centres undefined)
ED50 ratio [1]: 3.3
solubility [2]: 6.7 µg/mL (≈ 8.25 µM)
Ratio [3]: 23

CCCOC(=O)N[C@H]([C@@H](O)C(=O)O[C@H]1C[C@@]2(O)[C@@H](OC(=O)c3ccccc3)[C@H]3[C@](C)(C(=O)[C@H](O)C(=C1C)C2(C)C)[C@@H](O)CC1OC[C@]13OC(C)=O)C(C)(C)C (some centres undefined)
ED50 ratio [1]: 1.5
ED50 ratio [6]: 1.7

CC(=O)O[C@@]12COC1C[C@H](O)[C@@]1(C)C(=O)[C@H](O)C3=C(C)[C@@H](OC(=O)[C@H](O)[C@@H](NC(=O)c4ccco4)C(C)(C)C)C[C@@](O)([C@@H](OC(=O)c4ccccc4)[C@@H]12)C3(C)C (some centres undefined)
ED50 ratio [1]: 2.1
solubility [2]: 22 µg/mL (≈ 28.1 µM)
Ratio [3]: 73

CCC(CC)C(=O)N[C@H]([C@@H](O)C(=O)O[C@H]1C[C@@]2(O)[C@@H](OC(=O)c3ccccc3)[C@H]3[C@](C)(C(=O)[C@H](O)C(=C1C)C2(C)C)[C@@H](O)CC1OC[C@]13OC(C)=O)C(C)(C)C (some centres undefined)
ED50 ratio [1]: 26
ED50 ratio [6]: 1.7

CC(=O)O[C@H]1C(=O)[C@@]2(C)[C@H]([C@H](OC(=O)c3ccccc3)[C@]3(O)C[C@H](OC(=O)[C@H](O)[C@@H](NC(=O)c4ccccc4)c4ccccc4)C(C)=C1C3(C)C)[C@]1(OC(C)=O)CO[C@@H]1C[C@@H]2O [PACLITAXEL]
ED50 ratio [1]: 1
Ratio [3]: 1

CC(=O)O[C@@]12COC1C[C@H](O)[C@@]1(C)C(=O)[C@H](O)C3=C(C)[C@@H](OC(=O)[C@H](O)[C@@H](NC(=O)c4ccc(C)s4)C(C)(C)C)C[C@@](O)([C@@H](OC(=O)c4ccccc4)[C@@H]12)C3(C)C (some centres undefined)
ED50 ratio [1]: 32
solubility [2]: 4 µg/mL (≈ 4.93 µM)
Ratio [3]: 13

CC(=O)O[C@@]12COC1C[C@H](O)[C@@]1(C)C(=O)[C@H](O)C3=C(C)[C@@H](OC(=O)[C@H](O)[C@@H](NC(=O)C4CC4)C(C)(C)C)C[C@@](O)([C@@H](OC(=O)c4ccccc4)[C@@H]12)C3(C)C (some centres undefined)
ED50 ratio [1]: 2.1
solubility [2]: 45 µg/mL (≈ 59.5 µM)
Ratio [3]: 150

CCCCCCOC(=O)N[C@H]([C@@H](O)C(=O)O[C@H]1C[C@@]2(O)[C@@H](OC(=O)c3ccccc3)[C@H]3[C@](C)(C(=O)[C@H](O)C(=C1C)C2(C)C)[C@@H](O)CC1OC[C@]13OC(C)=O)C(C)(C)C (some centres undefined)
ED50 ratio [1]: 12
ED50 ratio [6]: 2.3

CC(=O)O[C@@]12COC1C[C@H](O)[C@@]1(C)C(=O)[C@H](O)C3=C(C)[C@@H](OC(=O)[C@H](O)[C@@H](NC(=O)C4CCCCC4)C(C)(C)C)C[C@@](O)([C@@H](OC(=O)c4ccccc4)[C@@H]12)C3(C)C (some centres undefined)
ED50 ratio [1]: 3.8
solubility [2]: 45 µg/mL (≈ 56.4 µM)
Ratio [3]: 150

CC(=O)O[C@@]12COC1C[C@H](O)[C@@]1(C)C(=O)[C@H](O)C3=C(C)[C@@H](OC(=O)[C@H](O)[C@@H](NC(=O)c4cccn4C)C(C)(C)C)C[C@@](O)([C@@H](OC(=O)c4ccccc4)[C@@H]12)C3(C)C (some centres undefined)
ED50 ratio [1]: 1.2
solubility [2]: 0.5 µg/mL (≈ 0.629 µM)
Ratio [3]: 1.8

CC(=O)O[C@@]12COC1C[C@H](O)[C@@]1(C)C(=O)[C@H](O)C3=C(C)[C@@H](OC(=O)[C@H](O)[C@@H](NC(=O)C4CCCC4)C(C)(C)C)C[C@@](O)([C@@H](OC(=O)c4ccccc4)[C@@H]12)C3(C)C (some centres undefined)
ED50 ratio [1]: 1.4
ED50 ratio [6]: 1.5

CCOC(=O)N[C@H]([C@@H](O)C(=O)O[C@H]1C[C@@]2(O)[C@@H](OC(=O)c3ccccc3)[C@H]3[C@](C)(C(=O)[C@H](O)C(=C1C)C2(C)C)[C@@H](O)CC1OC[C@]13OC(C)=O)C(C)(C)C (some centres undefined)
ED50 ratio [1]: 3.4
solubility [2]: 9.7 µg/mL (≈ 12.8 µM)
Ratio [3]: 32

CC(=O)O[C@@]12COC1C[C@H](O)[C@@]1(C)C(=O)[C@H](O)C3=C(C)[C@@H](OC(=O)[C@H](O)[C@@H](NC(=O)c4ccsc4)C(C)(C)C)C[C@@](O)([C@@H](OC(=O)c4ccccc4)[C@@H]12)C3(C)C (some centres undefined)
ED50 ratio [1]: 1.2
solubility [2]: 4.7 µg/mL (≈ 5.89 µM)
Ratio [3]: 16

CC(=O)O[C@@]12COC1C[C@H](O)[C@@]1(C)C(=O)[C@H](O)C3=C(C)[C@@H](OC(=O)[C@H](O)[C@@H](NC(=O)c4sccc4C)C(C)(C)C)C[C@@](O)([C@@H](OC(=O)c4ccccc4)[C@@H]12)C3(C)C (some centres undefined)
ED50 ratio [1]: 1.3
ED50 ratio [6]: 1.4

CC(=O)O[C@@]12COC1C[C@H](O)[C@@]1(C)C(=O)[C@H](O)C3=C(C)[C@@H](OC(=O)[C@H](O)[C@@H](NC(=O)c4cccs4)C(C)(C)C)C[C@@](O)([C@@H](OC(=O)c4ccccc4)[C@@H]12)C3(C)C (some centres undefined)
Ratio [7]: 28
ED50 ratio [1]: 0.53
solubility [8]: 8.4 µg/mL (≈ 10.5 µM)
ED50 ratio [6]: 0.42

CC(=O)O[C@@]12COC1C[C@H](O)[C@@]1(C)C(=O)[C@H](O)C3=C(C)[C@@H](OC(=O)[C@H](O)[C@@H](NC(=O)c4ccoc4)C(C)(C)C)C[C@@](O)([C@@H](OC(=O)c4ccccc4)[C@@H]12)C3(C)C (some centres undefined)
ED50 ratio [1]: 2.3
ED50 ratio [6]: 1.6

CC(=O)O[C@@]12COC1C[C@H](O)[C@@]1(C)C(=O)[C@H](O)C3=C(C)[C@@H](OC(=O)[C@H](O)[C@@H](NC(=O)C4CCC4)C(C)(C)C)C[C@@](O)([C@@H](OC(=O)c4ccccc4)[C@@H]12)C3(C)C (some centres undefined)
ED50 ratio [1]: 3
solubility [2]: 24 µg/mL (≈ 31.2 µM)
Ratio [3]: 80

CC(=O)O[C@@]12COC1C[C@H](O)[C@@]1(C)C(=O)[C@H](O)C3=C(C)[C@@H](OC(=O)[C@H](O)[C@@H](NC(=O)c4ccccc4)C(C)(C)C)C[C@@](O)([C@@H](OC(=O)c4ccccc4)[C@@H]12)C3(C)C (some centres undefined) [BUTITAXEL]
ED50 ratio [1]: 7.5
solubility [2]: 2.8 µg/mL (≈ 3.54 µM)
Ratio [3]: 9.3
